Experiment [1] has as its target RAC-alpha serine/threonine-protein kinase (Homo sapiens) (UniProt P31749). As to the kind of experiment: Inhibition of AKT1 (unknown origin) at 1 uM relative to control; values are per cent of control.
The target of experiment [2] is Serine/threonine-protein kinase MARK1 (Homo sapiens) (UniProt Q9P0L2). As to the kind of experiment: Inhibition of MARK1 (unknown origin) at 1 uM relative to control; values are per cent of control.
Experiment [3] deals with Serine/threonine-protein kinase Nek6 (Homo sapiens) (UniProt Q9HC98). As to the kind of experiment: Inhibition of NEK6 (unknown origin) at 1 uM relative to control; values are per cent of control.
Sequence of Serine/threonine-protein kinase Nek6 (Homo sapiens) (Q9HC98 whole entry): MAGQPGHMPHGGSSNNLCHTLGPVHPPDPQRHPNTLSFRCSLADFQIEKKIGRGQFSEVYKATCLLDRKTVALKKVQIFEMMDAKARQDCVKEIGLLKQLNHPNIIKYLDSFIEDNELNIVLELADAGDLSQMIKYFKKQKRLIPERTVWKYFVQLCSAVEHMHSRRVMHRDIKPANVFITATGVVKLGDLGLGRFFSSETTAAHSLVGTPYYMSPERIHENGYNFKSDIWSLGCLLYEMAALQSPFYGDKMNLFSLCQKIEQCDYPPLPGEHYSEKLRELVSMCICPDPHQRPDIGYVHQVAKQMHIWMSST
Experiment [4] has as its target MAP kinase-activated protein kinase 2 (Homo sapiens) (UniProt P49137). As to the kind of experiment: Inhibition of MAPKAPK2 (unknown origin) at 1 uM relative to control; values are per cent of control.
For experiment [5], the target named is Insulin-like growth factor 1 receptor (Homo sapiens) (UniProt P08069). Nature of the experiment: Inhibition of IGF1R (unknown origin) at 1 uM relative to control; values are per cent of control.
In experiment [6] the target is Ribosomal protein S6 kinase beta-1 (Homo sapiens) (UniProt P23443). Nature of the experiment: Inhibition of S6K1 (unknown origin) at 1 uM relative to control. The settings on record: values are per cent of control. Summed up:
(§1)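 KinomeSCAN competitive binding panel of 100 kinases; compounds tested at 1 µM in duplicate; read-out is percent […] control.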

Experiment [7] deals with T1, Cyclin-G-associated kinase (Homo sapiens) (UniProt O14976).
T1 sequence (whole entry): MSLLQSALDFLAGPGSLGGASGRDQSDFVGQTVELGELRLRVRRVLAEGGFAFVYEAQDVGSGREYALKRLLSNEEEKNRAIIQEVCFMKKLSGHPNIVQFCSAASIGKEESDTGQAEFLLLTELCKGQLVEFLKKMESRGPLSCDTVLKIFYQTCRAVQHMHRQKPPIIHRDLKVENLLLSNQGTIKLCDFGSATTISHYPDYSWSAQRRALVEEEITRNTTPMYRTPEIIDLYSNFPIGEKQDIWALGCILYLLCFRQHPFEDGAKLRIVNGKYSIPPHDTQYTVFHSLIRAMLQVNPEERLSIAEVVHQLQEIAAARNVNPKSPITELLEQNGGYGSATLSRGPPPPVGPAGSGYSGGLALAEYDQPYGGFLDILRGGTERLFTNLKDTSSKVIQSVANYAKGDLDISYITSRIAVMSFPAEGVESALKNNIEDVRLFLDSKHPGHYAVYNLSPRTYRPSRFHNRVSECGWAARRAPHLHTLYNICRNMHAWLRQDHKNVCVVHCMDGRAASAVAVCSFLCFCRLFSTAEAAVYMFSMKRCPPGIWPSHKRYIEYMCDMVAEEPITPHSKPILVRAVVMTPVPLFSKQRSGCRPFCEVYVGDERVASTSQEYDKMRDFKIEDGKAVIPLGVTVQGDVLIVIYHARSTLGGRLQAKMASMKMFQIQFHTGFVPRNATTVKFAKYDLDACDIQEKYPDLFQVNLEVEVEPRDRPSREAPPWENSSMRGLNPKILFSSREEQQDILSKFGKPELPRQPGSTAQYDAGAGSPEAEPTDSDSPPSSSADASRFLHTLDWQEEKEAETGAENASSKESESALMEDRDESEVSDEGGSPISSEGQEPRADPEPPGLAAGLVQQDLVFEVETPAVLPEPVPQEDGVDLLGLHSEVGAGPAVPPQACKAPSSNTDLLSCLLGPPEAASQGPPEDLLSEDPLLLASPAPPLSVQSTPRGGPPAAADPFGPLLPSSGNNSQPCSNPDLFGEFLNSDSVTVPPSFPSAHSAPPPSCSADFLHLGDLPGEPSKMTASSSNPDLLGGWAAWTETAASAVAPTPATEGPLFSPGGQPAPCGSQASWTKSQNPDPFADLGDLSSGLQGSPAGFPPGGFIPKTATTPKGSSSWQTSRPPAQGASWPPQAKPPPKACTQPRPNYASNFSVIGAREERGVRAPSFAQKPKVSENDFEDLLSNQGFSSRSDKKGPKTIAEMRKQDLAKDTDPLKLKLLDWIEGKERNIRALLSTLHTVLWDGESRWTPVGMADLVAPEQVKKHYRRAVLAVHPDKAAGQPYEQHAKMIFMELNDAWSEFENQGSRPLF
Nature of the experiment: Inhibition of GAK (unknown origin) at 1 uM relative to control; values are per cent of control.

The target in experiment [8] is Receptor-interacting serine/threonine-protein kinase 2 (Homo sapiens) (UniProt O43353). Nature of the experiment: Inhibition of RIPK2 (unknown origin) at 1 uM relative to control. The settings on record: values are per cent of control. Summed up:
as §1

Experiment [9] addresses T2, Serine/threonine-protein kinase D2 (Homo sapiens) (UniProt Q9BZL6).
T2 sequence (whole entry): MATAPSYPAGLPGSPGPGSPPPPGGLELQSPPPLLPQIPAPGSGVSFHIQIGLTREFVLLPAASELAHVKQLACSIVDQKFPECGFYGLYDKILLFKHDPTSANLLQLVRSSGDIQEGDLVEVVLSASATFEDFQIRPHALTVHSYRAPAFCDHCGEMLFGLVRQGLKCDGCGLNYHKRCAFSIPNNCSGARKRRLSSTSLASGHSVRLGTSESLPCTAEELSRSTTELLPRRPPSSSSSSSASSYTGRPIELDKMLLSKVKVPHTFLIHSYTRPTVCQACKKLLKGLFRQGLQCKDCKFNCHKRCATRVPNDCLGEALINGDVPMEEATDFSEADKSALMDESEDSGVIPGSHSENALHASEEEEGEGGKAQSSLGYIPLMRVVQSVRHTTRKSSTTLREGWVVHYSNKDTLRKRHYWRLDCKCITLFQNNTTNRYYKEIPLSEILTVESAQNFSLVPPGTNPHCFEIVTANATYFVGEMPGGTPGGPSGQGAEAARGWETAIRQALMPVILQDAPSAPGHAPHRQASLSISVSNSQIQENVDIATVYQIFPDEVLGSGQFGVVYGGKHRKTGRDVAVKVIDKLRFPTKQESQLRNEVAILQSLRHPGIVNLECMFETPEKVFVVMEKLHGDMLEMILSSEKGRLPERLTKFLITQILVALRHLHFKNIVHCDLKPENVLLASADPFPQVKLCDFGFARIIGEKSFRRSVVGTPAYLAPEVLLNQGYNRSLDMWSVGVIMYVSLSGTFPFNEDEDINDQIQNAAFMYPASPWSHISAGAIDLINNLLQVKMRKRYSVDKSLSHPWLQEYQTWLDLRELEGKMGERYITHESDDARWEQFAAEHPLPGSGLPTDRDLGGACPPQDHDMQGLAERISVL
Nature of the experiment: Inhibition of PRKD2 (unknown origin) at 1 uM relative to control. As to conditions: values are per cent of control. Summed up: as §1

Experiment [10] has as its target Phosphatidylinositol 4,5-bisphosphate 3-kinase catalytic subunit alpha isoform (Homo sapiens) (UniProt P42336). Nature of the experiment: Inhibition of PIK3CA (unknown origin) at 1 uM relative to control. As to conditions: values are per cent of control. Summed up:
as §1

This passage reports residual activity and residual binding, % of control results from ChEMBL document CHEMBL3259739, “Synthesis and structure-activity relationship of trisubstituted thiazoles as Cdc7 kinase inhibitors” (Eur J Med Chem, 2014).

Structures are written as SMILES.

Sequence of MAP kinase-activated protein kinase 2 (Homo sapiens) (P49137 whole entry, looked up): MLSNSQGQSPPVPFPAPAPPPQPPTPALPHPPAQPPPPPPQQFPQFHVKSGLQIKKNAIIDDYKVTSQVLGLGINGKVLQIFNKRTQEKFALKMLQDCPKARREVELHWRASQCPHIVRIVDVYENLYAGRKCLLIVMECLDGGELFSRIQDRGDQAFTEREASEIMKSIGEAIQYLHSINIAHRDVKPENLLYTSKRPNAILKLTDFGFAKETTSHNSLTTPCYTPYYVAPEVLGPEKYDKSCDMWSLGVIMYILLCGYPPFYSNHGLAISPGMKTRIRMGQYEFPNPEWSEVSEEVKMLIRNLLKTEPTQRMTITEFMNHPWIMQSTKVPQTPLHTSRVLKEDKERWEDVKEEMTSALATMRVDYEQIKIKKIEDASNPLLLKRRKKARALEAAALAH
Sequence of Phosphatidylinositol 4,5-bisphosphate 3-kinase catalytic subunit alpha isoform (Homo sapiens) (P42336 whole entry, canonical isoform): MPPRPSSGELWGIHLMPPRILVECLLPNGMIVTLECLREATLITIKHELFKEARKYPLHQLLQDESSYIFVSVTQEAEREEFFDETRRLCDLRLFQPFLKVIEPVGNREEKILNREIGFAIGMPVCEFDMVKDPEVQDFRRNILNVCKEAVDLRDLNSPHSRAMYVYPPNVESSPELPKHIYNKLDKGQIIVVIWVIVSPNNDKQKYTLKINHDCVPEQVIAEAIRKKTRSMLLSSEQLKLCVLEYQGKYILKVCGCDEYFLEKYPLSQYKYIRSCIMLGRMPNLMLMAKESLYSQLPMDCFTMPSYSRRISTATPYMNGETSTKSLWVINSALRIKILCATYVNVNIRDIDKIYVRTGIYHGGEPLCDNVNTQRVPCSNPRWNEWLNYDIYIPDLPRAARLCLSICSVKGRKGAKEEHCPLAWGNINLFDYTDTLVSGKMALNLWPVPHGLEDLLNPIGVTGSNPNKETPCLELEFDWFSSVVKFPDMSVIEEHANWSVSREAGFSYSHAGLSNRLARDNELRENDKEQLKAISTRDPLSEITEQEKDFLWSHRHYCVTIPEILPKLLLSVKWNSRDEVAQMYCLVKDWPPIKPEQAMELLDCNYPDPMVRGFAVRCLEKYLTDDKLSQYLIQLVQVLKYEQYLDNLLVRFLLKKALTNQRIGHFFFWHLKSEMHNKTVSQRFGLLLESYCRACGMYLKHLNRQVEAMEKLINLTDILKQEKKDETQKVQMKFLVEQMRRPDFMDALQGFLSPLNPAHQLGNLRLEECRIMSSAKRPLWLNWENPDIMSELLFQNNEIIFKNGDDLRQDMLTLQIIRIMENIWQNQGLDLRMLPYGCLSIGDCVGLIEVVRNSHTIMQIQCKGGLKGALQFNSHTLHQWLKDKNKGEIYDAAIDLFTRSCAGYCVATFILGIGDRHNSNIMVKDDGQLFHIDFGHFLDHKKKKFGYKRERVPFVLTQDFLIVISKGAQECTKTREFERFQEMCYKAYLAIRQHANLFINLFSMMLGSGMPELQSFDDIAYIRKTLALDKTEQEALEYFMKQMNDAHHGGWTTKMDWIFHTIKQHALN
Sequence of Receptor-interacting serine/threonine-protein kinase 2 (Homo sapiens) (O43353 whole entry): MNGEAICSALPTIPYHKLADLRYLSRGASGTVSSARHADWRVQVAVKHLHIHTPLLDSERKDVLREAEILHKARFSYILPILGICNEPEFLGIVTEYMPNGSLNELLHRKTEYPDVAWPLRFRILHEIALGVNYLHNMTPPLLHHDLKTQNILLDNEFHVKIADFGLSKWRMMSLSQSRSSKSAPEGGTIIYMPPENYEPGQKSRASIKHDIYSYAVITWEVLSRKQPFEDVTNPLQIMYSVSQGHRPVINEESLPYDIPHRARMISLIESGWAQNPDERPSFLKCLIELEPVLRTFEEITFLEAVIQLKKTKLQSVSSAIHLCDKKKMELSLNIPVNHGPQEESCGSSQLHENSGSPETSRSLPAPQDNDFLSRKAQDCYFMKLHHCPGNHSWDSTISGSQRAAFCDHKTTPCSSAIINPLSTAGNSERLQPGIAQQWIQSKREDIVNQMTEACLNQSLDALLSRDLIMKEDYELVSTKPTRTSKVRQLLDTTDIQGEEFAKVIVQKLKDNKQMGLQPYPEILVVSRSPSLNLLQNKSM
Sequence of RAC-alpha serine/threonine-protein kinase (Homo sapiens) (P31749 whole entry): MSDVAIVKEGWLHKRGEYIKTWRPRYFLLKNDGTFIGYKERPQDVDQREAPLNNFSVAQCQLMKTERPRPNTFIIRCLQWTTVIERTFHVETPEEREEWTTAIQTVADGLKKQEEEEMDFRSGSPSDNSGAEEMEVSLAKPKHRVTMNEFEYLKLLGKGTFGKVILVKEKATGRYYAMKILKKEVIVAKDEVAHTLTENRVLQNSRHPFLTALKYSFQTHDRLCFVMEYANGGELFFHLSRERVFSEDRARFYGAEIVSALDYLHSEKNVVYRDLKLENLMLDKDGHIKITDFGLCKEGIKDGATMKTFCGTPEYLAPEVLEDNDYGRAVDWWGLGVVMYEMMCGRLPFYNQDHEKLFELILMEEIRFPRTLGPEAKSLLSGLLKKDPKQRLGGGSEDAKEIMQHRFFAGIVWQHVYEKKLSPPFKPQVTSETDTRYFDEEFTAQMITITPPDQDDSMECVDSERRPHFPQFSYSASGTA
Sequence of Serine/threonine-protein kinase MARK1 (Homo sapiens) (Q9P0L2 whole entry, looked up): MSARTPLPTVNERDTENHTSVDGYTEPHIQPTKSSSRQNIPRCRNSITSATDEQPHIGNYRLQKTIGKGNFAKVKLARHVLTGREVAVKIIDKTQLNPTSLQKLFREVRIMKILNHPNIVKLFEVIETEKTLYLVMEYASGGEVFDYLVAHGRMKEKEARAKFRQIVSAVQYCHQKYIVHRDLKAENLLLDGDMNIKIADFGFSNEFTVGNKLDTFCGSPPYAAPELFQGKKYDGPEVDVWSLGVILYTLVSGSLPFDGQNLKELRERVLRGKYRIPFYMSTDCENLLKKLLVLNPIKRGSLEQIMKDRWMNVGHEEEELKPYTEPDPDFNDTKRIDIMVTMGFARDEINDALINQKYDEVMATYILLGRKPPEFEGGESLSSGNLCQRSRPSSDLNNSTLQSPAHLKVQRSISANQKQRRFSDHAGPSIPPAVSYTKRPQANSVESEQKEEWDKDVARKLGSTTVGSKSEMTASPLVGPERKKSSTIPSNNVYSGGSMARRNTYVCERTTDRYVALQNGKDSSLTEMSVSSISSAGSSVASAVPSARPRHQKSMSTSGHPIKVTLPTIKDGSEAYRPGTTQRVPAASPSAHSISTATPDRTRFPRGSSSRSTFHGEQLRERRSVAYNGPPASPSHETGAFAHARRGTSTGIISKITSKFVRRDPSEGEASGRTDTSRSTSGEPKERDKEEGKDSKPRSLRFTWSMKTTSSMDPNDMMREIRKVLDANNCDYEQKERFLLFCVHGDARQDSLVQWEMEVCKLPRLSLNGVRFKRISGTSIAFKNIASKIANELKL
Sequence of Ribosomal protein S6 kinase beta-1 (Homo sapiens) (P23443 whole entry, looked up): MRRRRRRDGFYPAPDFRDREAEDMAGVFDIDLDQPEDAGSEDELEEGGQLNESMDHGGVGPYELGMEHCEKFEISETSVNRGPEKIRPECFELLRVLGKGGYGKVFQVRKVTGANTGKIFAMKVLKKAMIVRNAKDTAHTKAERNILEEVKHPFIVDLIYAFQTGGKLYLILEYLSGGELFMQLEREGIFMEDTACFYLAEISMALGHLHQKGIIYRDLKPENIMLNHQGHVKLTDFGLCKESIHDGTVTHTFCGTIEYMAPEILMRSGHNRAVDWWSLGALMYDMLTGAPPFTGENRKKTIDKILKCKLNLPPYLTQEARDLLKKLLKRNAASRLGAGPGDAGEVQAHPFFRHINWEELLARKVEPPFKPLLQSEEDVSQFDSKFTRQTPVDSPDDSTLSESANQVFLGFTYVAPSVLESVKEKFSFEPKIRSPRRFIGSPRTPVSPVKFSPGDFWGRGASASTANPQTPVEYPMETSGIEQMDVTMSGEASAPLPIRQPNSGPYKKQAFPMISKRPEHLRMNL

For the molecule `NC(=O)c1sc(-c2ccnc(N)n2)nc1-c1ccc(Cl)cc1Cl`, the residual activity in [1] stood at 80%; in experiment [2], 100%; in experiment [3], 81%; in [4] it was 96%; in [5], 94%; in experiment [7], 90%. Also, the residual binding, % of control in experiment [6] is 75%; in experiment [8] it was 82%; in experiment [9], 92%; in experiment [10], 78%.
Turning to `CCOC(=O)c1sc(-c2ccncc2)nc1O`, the residual activity was determined as 75% in experiment [1]; 100% in experiment [2]; 65% in experiment [3]; 94% in [4]; 85% in [5]; 97% in experiment [7]. Moreover, the residual binding, % of control in [6] stood at 83%; in [8] it was 99%; in experiment [9], 99%; in experiment [10], 100%.
For `COc1ccc(-c2nc(-c3ccnc(N)n3)sc2C(N)=O)c(Cl)c1`, the residual activity in experiment [1] worked out at 66%; in [2], 100%; in [3] it was 85%; in experiment [4] it was 100%; in [5] it was 76%; in experiment [7] it was 88%. For the same molecule, the residual binding, % of control in experiment [6] stood at 42%; in [8] it was 96%; in experiment [9], 77%; in experiment [10], 83%.
